Here are results for 3 compounds from publication PMC8596596 (Journal of Clinical Pharmacology, 2021).

Where “and” joins values, the source holds several entries; their conditions need not be identical. Identical values can stand only once. Like-named read-outs stand apart in the source and are kept apart here.

For series [1], the system named is healthy subjects. As to conditions: cited from earlier work.
Series [2] concerns healthy elderly subjects. The series is described as follows: Visual-verbal learning test. In kind it is in vivo, human. As to conditions: 4 mg oral, vs placebo. In a few lines:
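A 30-word list was presented. Immediate recall rounds assessed acquisition at 1.5 h postdose, followed by delayed recall and recognition. Subjects received oral 4 mg, 2 mg or placebo in a crossover design; single-occasion test. Analysed by mixed-model ANOVA with treatment and period as fixed factors and subject as random factor, comparing least-squares means with placebo.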

The nature of series [3]: Population PK model. In kind it is in vivo, human. As to conditions: oral. A digest of the protocol: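 Nonlinear mixed-effects modelling of plasma concentrations after oral 2 and 4 mg in healthy elderly subjects. 1-, 2- and 3-compartment models were explored, with or without absorption lag time and transit compartments. Between-subject and between-occasion variability were added bottom-up (P < .01). Age, sex, weight and BMI were tested as covariates (forward P < .01, backward P < .001). The final model had 2 compartments with linear elimination.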

For series [4], the system named is healthy elderly subjects. Briefly: Adaptive tracking test. The series is classed as in vivo, human. As to conditions: for decrease in mean adaptive tracking test performance: vs placebo. In a few lines:
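Randomized, double-blind, placebo-controlled 3-way crossover in 12 subjects aged 65–80 years (MMSE ≥28). Single oral doses of 2 or 4 mg test compound or placebo, 1-week washout. Joystick pursuit task: the subject keeps a dot inside a randomly moving circle, whose speed rises with success and falls with failure. Tested twice predose and at 1, 2.5, 4, 7 and 22 h. Mixed-model ANCOVA with baseline covariate; least-squares means versus placebo.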

Series [5] concerns the target M5 mAChR. As to conditions: read-out: equilibrium dissociation constant [Kd] for M5; cited from earlier work.
The conditions of series [6]: cited from earlier work.
For series [7], the system named is healthy elderly subjects. The series is described as follows: N-back task. In kind it is in vivo, human. As to conditions: vs placebo.
The test system of series [8] is healthy elderly subjects. The series is described as follows: Population PK-PD model. The series is classed as in vivo, human.
In series [9] the test system is healthy elderly subjects. The series is described as follows: Safety and tolerability. The series is classed as in vivo, human. As to conditions: 2 and 4 mg oral. A digest of the protocol:
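Safety was monitored through treatment-emergent adverse events, laboratory tests, vital signs and ECG during each period. Randomization gave the 4-mg dose only after the 2-mg study day had been completed. A snack was given within 30 minutes before dosing, and caffeine and nicotine were not allowed. Oral single doses with a 1-week washout.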

Series [10] concerns the target M4 mAChR. The following applies: read-out: equilibrium dissociation constant [Kd] for M4; cited from earlier work.
Series [11] deals with healthy elderly subjects. Briefly: Body sway. The series is classed as in vivo, human. As to conditions: 22 hours postdose. A digest of the protocol: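 Crossover in healthy elderly subjects given oral 2 mg, 4 mg or placebo. Postural stability was measured with a body sway meter recording movement in a single plane over 2 minutes, with movements integrated. Measured twice predose and at 1, 2.5, 4, 7 and 22 h postdose. Analysis used mixed-model ANCOVA with time and treatment factors and the average baseline as covariate.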

The target in series [12] is M3 mAChR. The following applies: read-out: equilibrium dissociation constant [Kd] for M3; cited from earlier work.
A short description of series [13]: Plasma pharmacokinetics, noncompartmental analysis. The series is classed as in vivo. As to conditions: human, po. A digest of the protocol: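 K2-EDTA plasma underwent liquid-liquid extraction and LC-MS/MS: phenyl column, isocratic 0.025% NH4OH in 67% acetonitrile, positive MRM at m/z 312→143, deuterated internal standard. QC levels were 0.300, 1.50 and 8.00 ng/mL. Parameters were obtained by noncompartmental analysis.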

In series [14] the target is M2 mAChR. As to conditions: read-out: equilibrium dissociation constant [Kd] for M2; cited from earlier work.
Series [15] concerns healthy elderly subjects. The series is described as follows: Visual analog scales. The following applies: both doses (2 and 4 mg). The series is classed as in vivo, human. A digest of the protocol: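 Bond and Lader visual analog scales rated alertness, mood and calmness, and nausea was rated on a 100-mm line. Oral 2 mg, 4 mg or placebo in a crossover design in healthy elderly subjects. Ratings were made repeatedly predose and up to 22 h postdose. Analysed by mixed-model ANCOVA with baseline covariate against placebo.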

Series [16] relates to healthy elderly subjects. The series is described as follows: Mismatch negativity auditory event-related potential. In kind it is in vivo, human. The following applies: vs placebo. A digest of the protocol:
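Passive auditory oddball while subjects watched a silent movie. 750 tones were given (600 frequent, 150 deviant), each 150 ms at 75 dB, at a fixed 2 Hz rate. Event-related potential recorded by EEG. Healthy elderly subjects received oral 2 or 4 mg or placebo in a crossover design with repeated postdose sessions. Compared with placebo by mixed-model analysis.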

Series [17] relates to healthy elderly subjects. The series is described as follows: Finger tapping test. The series is classed as in vivo, human. As to conditions: both doses (2 and 4 mg). A digest of the protocol:
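Finger tapping with the index finger of the dominant hand on a computer space bar, as fast as possible. Each session had 5 trials of 10 s, and mean tapping rate and SD were analysed. Oral 2 mg, 4 mg or placebo in a crossover design; tests predose and at 1, 2.5, 4, 7 and 22 h. Mixed-model ANCOVA with baseline covariate.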

The target of series [18] is M1 mAChR. The following applies: read-out: equilibrium dissociation constant [Kd] for M1; cited from earlier work.
Series [19] deals with healthy elderly subjects. The series is described as follows: Saccadic and smooth pursuit eye movements. The series is classed as in vivo, human. In a few lines: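 Subjects followed a horizontally moving target on a screen 58 cm away. The target moved continuously for smooth pursuit and jumped side to side for saccades, and movements were recorded by computer. Oral 2 mg, 4 mg or placebo in a crossover design in healthy elderly subjects; tests predose and at 1, 2.5, 4, 7 and 22 h. Mixed-model ANCOVA with baseline covariate.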

Series [20] relates to healthy elderly subjects. Briefly: Pupillometry. In kind it is in vivo, human. In a few lines: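 Pupil images were taken with a digital camera and single flash. Pupil and iris diameters were measured horizontally in pixels, and the pupil/[…] diameter ratio was calculated for each eye. Oral 2 mg, 4 mg or placebo in a crossover design in healthy elderly subjects. Measured twice predose and at 1, 2.5, 4, 7 and 22 h. Mixed-model ANCOVA with baseline covariate against placebo.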

Series [21] relates to healthy subjects. As to conditions: cited from earlier work. This is another data set of the same source.

As to `CN1[C@@H]2C[C@@H](OC(=O)[C@H](CO)c3ccccc3)C[C@H]1[C@@H]1O[C@@H]12` [scopolamine], in series [1], the “peak saccadic velocity, effect” value is given as “concentration‐related decrease”.
With `OC(CCN1CCCCC1)(c1ccccc1)C1CC2C=CC1C2` (centres unmarked) [biperiden], in [2], the “VVLT second immediate recall round, fewer words recalled” value amounted to 2.5 words and the “VVLT third immediate recall round, fewer words recalled” value is listed as 2.9 words. In addition, the half-life in series [3] (human, plasma) was 29.5 h. Further, in [3] (population PK estimate), the Absorption rate constant is 2.73 (BOV = 97.7%) /hour; the Clearance is listed as 78.06 (IIV = 172%, BOV = 12%) L/h/F; the Lag time is listed as 0.54 (BOV = 75%) hours; the “Volume of distribution—central” value is listed as 491.40 (IIV = 79.5%) L/F. The “decrease in mean adaptive tracking test performance” value in [4] (2 mg oral) was 1.36 percentage point. Moreover, in [4] (4 mg oral), the “adaptive tracking, change compared with placebo” value was −2.1 percentage point; the “decrease in mean adaptive tracking test performance” value was 2.10 percentage point and 2.1 percentage point. Moreover, in series [5], the Kd is 6.3 ± 0.1 nM. The bioavailability result in series [6] (assumed, oral ref 18) is “approximately 33%”. Moreover, in [6] (postdose, as stated for previous studies), the Tmax result is reported as “approximately 1 hour”. Besides, the “n-back reaction time and accuracy, change” value in [7] (2 mg oral) was “No significant change”. In series [7] (4 mg oral), the “n-back 0-back condition reaction time, mean difference” value is given as 37.2 milliseconds; the “n-back 1-back condition reaction time, mean difference” value was 49.9 milliseconds; the “n-back 2-back condition accuracy, decrease” value is reported as 0.06; the “n-back task reaction time increase” value is ≤ 50 millisecond. In series [8], the “adaptive tracking, linear concentration-effect slope” value is −0.98 percentage point/ng/mL; the “n-back 0-back accuracy measure, drug effect” value is recorded as “No significant effect”; the “n-back 0-back reaction time, Emax” value turned out to be 288.5 milliseconds; the “n-back 0-back reaction time, Hill coefficient” value came to 2.25. In addition, in [8], the “n-back 1-back accuracy measure, linear drug effect slope” value was -0.011 ng⁻¹ mL⁻¹; the “n-back 1-back reaction time, linear drug effect slope” value is 16.18 ms/ng/mL; the “n-back 2-back reaction time, linear drug effect slope” value was 11.08 ms/ng/mL. Further, the tolerability result in series [9] is on record as “well tolerated”. Further, the tolerability entry in series [9] (listed as Biperiden) is “very well tolerated”. Also, the Kd in series [10] is 2.4 ± 0.03 nM. The “body sway, recovery” value in series [11] is “not normalized 22 hours postdose”. Further, the Kd in series [12] was 3.9 ± 0.1 nM. In [13] (2 mg), this compound gave an AUC(0-t) of 18.4 ng·h/mL and a Cmax of 3.51 ng/mL. For the same compound, in series [13] (4 mg), the AUC(0-t) was found to be 39.5 ng·h/mL, the Cmax came to 7.45 ng/mL and the Tmax was determined as 2 h. Also, the Kd in [14] is 6.3 ± 0.5 nM. Moreover, in [15], the “VAS Bond and Lader subscales of mood, alertness, and calmness, change” value is listed as “No significant changes”; the “VAS nausea scores, change” value is reported as “No significant changes”. For the same compound, the “MMN latency at Fz, increase” value in series [16] (2 mg oral) is 12.1 milliseconds. Further, the “MMN latency at Fz, increase” value in [16] (4 mg oral) is listed as 13.9 milliseconds. For the same compound, the “tapping-test performance, change” value in series [17] is reported as “No significant changes”. The Kd in [18] is 0.48 ± 0.02 nM. Further, in series [19] (2 mg oral, vs placebo), the “smooth pursuit, effect” value is on record as “No significant effect”. Also, the smooth pursuit decrease in series [19] (4 mg oral, vs placebo) is recorded as 3.55 percentage point. Further, the “saccadic inaccuracy, peak velocity, or reaction time, effect” value in series [19] (both doses (2 and 4 mg) vs placebo) was “No significant effects”. Besides, in [20] (4 mg oral, vs placebo), the “pupil/iris ratio left eye, mean difference” value is 0.065 and the “pupil/iris ratio right eye, mean difference” value is reported as 0.07341. Also, the “pupil/iris ratio in both eyes, recovery” value in series [20] (22 hours postdose) is reported as “not normalized 22 hours postdose”.
`NC(=O)C(c1ccccc1)(c1ccccc1)[C@@H]1CCN(CCc2ccc3c(c2)CCO3)C1` [darifenacin]: in series [21], the “effect on body sway” value is “increase body sway”.

What is called half-life is the time in which the quantity being followed falls by half. Low readings indicate fast loss, high ones slow loss. What is called Kd is a measure of binding affinity in units of concentration. As usually defined, the Tmax is the time at which the peak concentration occurs. What is called AUC(0-t) is the area under the concentration-time curve up to a stated or last time point. As a reminder, the Cmax is the highest concentration seen after dosing.
